Measured values pooled from the literature.
Protocols differ between the studies behind these lines.
KMT5A: N-lysine methyltransferase KMT5A (KMT5A, Homo sapiens, UniProt Q9NQR1)
EP300: Histone acetyltransferase p300 (EP300, Homo sapiens, UniProt Q09472)

| SMILES | target | observed | action | method | tested at | endpoint | result |
| --- | --- | --- | --- | --- | --- | --- | --- |
| Cc1cc(O)c(C=O)c2c1C(=O)Oc1c(C)c(O)c3c(c1O2)C(O)OC3=O (stereo not drawn) | KMT5A | cell-free assay | – | – | 10 µM | inhibition | -14% |
| Cc1cnc(Nc2ccc(OCCN3CCCC3)cc2)nc1Nc1cccc(S(=O)(=O)NC(C)(C)C)c1 | EP300 | thermal stability | – | DSF | 10 µM | ΔTm | 2.76 °C |
| Nc1ncnc2occ(-c3ccc(NC(=O)Nc4cc(C(F)(F)F)ccc4F)cc3)c12 | Tyrosine-protein kinase ABL1, non-phosphorylated (ABL1, Homo sapiens, UniProt P00519, F317I) | cell-free assay | inhibitor | – | 20 µM | remaining signal | 0.45% |
| Cc1ccc(C(=O)Nc2ccc(CN3CCN(C)CC3)c(C(F)(F)F)c2)cc1C#Cc1cnc2cccnn12 | Serine/threonine-protein kinase RIO1 (RIOK1, Homo sapiens, UniProt Q9BRS2) | enzyme activity | inhibitor | – | 23.5 nM | remaining activity | 98% |
| Oc1ccc(-c2nc(-c3ccncc3)c(-c3ccc(F)cc3)[nH]2)cc1 | EP300 | thermal stability | – | DSF | 10 µM | ΔTm | 0.33 °C |
| O=c1oc2c(O)c(O)cc3c(=O)oc4c(O)c(O)cc1c4c23 | KMT5A | cell-free assay | – | – | 10 µM | inhibition | 2% |
| Cc1cc(NC(=O)c2cccc3cc(-c4cccc5[nH]nc(N)c45)ccc23)ccc1F | Tyrosine-protein kinase ABL1 (ABL1, Homo sapiens, UniProt P00519, Q252H) | enzyme activity | inhibitor | – | 0.1 µM | activity vs control | 88% |
| CN(C)C1CCN(CC#Cc2nn(C3CCCC3)c3nc(NCc4ccccc4)ncc23)C1 (stereo not drawn) | Tyrosine-protein kinase ITK/TSK (ITK, Homo sapiens, UniProt Q08881) | enzyme activity | inhibitor | FRET | 1 µM | inhibition | 5% |
| NS(=O)(=O)c1ccc(Nc2nc(-c3ccc(F)cc3)c3ccccc3n2)cc1 | EP300 | binding | – | competition with immobilised ligand | 1 µM | remaining binding | 62% |
| COc1cc(-c2cc(-c3ccc(N4CCNCC4)cc3)cnc2N)cc(OC)c1OC | Tyrosine-protein kinase ABL1 (ABL1, Homo sapiens, UniProt P00519, H396P) | enzyme activity | inhibitor | – | 1 µM | inhibition | 96% |
| Oc1cccc(Nc2nc(-c3ccc(F)cc3F)cs2)c1 | Cholecystokinin receptor type A (CCKAR, Homo sapiens, UniProt P32238) | cell-free assay | – | – | 10 µM | inhibition | 76% |
| CCN(CC)CCNC(=O)c1c(C)[nH]c(/C=C2\C(=O)Nc3ccc(F)cc32)c1C | Protein kinase C beta type (PRKCB, Homo sapiens, UniProt P05771) | enzyme activity | inhibitor | – | 10 µM | inhibition | 0% |
